Results reported in PMC3210412 (Biochemical pharmacology, 2011).

Experiments:
[1] = tested on: FLuc reporter transcript; assay: RT-PCR of firefly luciferase; format: cell-based; details: 1 μM cosmosiin vs 1 nM E2, 4 and 24 hr; both cell lines
[2] = molecular target: T1, ERβ (Homo sapiens, UniProt Q92731); assay: Luciferase reporter assay in Hs578T-ERβLuc cells; format: cell-based; details: for luciferase induction in Hs578T-ERβLuc (in words): b31: 10 nM DPN or PPT, 24 hr, cosmosiin up to 10 μM
[3] = molecular target: T2, ERα (Homo sapiens, UniProt P03372); assay: Luciferase reporter assay in Hs578T-ERαLuc cells; format: cell-based; details: for luciferase induction in Hs578T-ERαLuc (in words): b31: 10 nM DPN or PPT, 24 hr
T2 sequence (P03372 1-595): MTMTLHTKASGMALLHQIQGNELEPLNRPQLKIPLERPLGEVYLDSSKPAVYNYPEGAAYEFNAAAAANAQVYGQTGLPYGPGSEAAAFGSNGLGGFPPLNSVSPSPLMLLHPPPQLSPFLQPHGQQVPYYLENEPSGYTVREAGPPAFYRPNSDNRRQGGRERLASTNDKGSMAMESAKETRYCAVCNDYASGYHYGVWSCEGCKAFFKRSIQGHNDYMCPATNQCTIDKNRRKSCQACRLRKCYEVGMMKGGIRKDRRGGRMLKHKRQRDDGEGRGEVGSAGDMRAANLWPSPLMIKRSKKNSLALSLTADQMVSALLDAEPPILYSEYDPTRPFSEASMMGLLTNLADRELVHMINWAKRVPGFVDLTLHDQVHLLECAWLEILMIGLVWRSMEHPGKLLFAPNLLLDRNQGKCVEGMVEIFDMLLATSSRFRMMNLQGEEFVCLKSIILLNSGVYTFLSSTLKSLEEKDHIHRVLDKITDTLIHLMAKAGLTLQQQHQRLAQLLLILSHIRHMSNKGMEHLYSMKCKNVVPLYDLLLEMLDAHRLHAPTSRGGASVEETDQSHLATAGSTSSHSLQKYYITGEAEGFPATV

[4] = tested on: C3 (ERβ target gene); assay: qPCR of ERβ target gene C3 in Hs578T-ERβ cells; format: cell-based; details: 50 ng/mL Dox 48 hr, ligand 24 hr; cosmosiin 1 μM
Summary of the method: (§1)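 Cells were hormone-depleted for 3 days in phenol red-free DMEM/F12 + 10% charcoal-stripped FBS, split into 5% stripped serum, and induced with 50 ng/mL Dox for 48 hr. They were then treated with Dox plus test compound or 0.1% DMSO vehicle for 24 hr. Total RNA was extracted and assayed by qRT-PCR: ITGA6 in Hs578T-ERα cells, C3 and JAG1 in Hs578T-ERβ cells. There were three biological replicates, with two-tailed t-tests against control.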

[5] = molecular target: T2, ERα; assay: Competitive ligand binding assay; details: read-out: IC50 ERα, unpublished data
[6] = tested on: ITGA6 (ERα target gene); assay: qPCR of ERα target gene ITGA6 in Hs578T-ERα cells; format: cell-based; details: for ITGA6 expression in Hs578T-ERα cells at 1 μM: 1 μM ligand, 24 hr; for ITGA6 expression in Hs578T-ERα cells: ligand 24 hr, DPN 10 nM, liquiritigenin 100 nM
Summary of the method: as §1

[7] = tested on: ERα/β and ERβ/β dimers; assay: BRET dimerization assays; format: cell-based; details: unpublished data
[8] = molecular target: T1, ERβ; assay: Competitive ligand binding assay
[9] = tested on: JAG1 (ERβ target gene); assay: qPCR of ERβ target gene JAG1 in Hs578T-ERβ cells; format: cell-based; details: for JAG1 repression in Hs578T-ERβ cells: 50 ng/mL Dox 48 hr, ligand 24 hr; for JAG1 repression compared to E2, DPN or 1 μM liquiritigenin: 100 nM liquiritigenin, 1 μM cosmosiin
Summary of the method: as §1

[10] = tested on: T47D-KBLuc cells; details: read-out: EC50, T47D-KBLuc cells; approximate; cited from earlier work
[11] = molecular target: T1, ERβ; assay: pGL4.3xERE reporter in HEK293 cells transfected with full length ERβ; format: cell-based; details: 1 nM E2, 24 hr
[12] = cited from earlier work
[13] = molecular target: T2, ERα; details: concentrations up to 2.5 μM; U2OS, HeLa or WAR5 prostate cancer cells transfected with ERα; cited from earlier work
[14] = molecular target: T2, ERα; details: cited from earlier work
[15] = molecular target: T2, ERα; details: cited from earlier work; remark: listed apart in the source
[16] = molecular target: T1, ERβ; details: cited from earlier work

T1 sequence (Q92731 whole entry): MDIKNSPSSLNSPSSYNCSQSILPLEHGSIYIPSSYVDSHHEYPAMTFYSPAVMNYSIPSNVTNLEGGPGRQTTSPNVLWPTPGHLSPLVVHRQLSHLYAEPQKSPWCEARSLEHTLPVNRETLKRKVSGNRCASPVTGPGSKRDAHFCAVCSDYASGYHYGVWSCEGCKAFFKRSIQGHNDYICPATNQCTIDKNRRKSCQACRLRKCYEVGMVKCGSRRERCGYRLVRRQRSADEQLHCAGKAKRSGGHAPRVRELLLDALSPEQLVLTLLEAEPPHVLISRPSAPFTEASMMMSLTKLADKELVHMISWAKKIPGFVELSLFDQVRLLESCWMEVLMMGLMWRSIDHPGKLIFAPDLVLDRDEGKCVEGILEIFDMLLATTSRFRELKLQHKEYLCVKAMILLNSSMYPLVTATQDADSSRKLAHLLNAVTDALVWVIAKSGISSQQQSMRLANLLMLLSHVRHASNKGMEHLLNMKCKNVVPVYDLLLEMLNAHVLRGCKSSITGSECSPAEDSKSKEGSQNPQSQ

SMILES	luciferase induction in Hs578T-ERβLuc (in words) [2]	luciferase induction in Hs578T-ERαLuc (in words) [3]	C3 expression in Hs578T-ERβ cells [4]	ITGA6 expression in Hs578T-ERα cells at 1 μM [6]	JAG1 repression in Hs578T-ERβ cells [9]	JAG1 repression compared to E2, DPN or 1 μM liquiritigenin [9]	ITGA6 expression in Hs578T-ERα cells [6]	other results
O=c1cc(-c2ccc(O)cc2)oc2cc(O[C@@H]3O[C@H](CO)[C@@H](O)[C@H](O)[C@H]3O)cc(O)c12 [Cosmosiin, apigenin 7-glucoside]	induced luciferase expression to a much greater extent than E2	only slightly activated luciferase reporter expression	induced C3 expression at 1 μM, but not to the same extent as E2	ITGA6 expression was induced	occurred to a similar degree	do not fully repress JAG1 expression	–	luciferase transcript level compared to E2 [1]: did not induce luciferase expression to a greater extent than E2; luciferase induction with ICI 182,780 co-treatment or without Dox ([2]; data not shown): did not induce luciferase expression in Dox-treated cells co-treated with ICI 182,780 or cells not treated with Dox; IC50 [5]: 15900 nM; ER dimer induction (BRET) [7]: selectively induces ERα/β and ERβ/β dimers; IC50 ([8]; read-out: IC50 ERβ, unpublished data): 3300 nM; higher binding affinity for ERβ ([8]; unpublished data): 3 fold
N#CC(Cc1ccc(O)cc1)c1ccc(O)cc1 (stereo not shown) [DPN, diarylpropionitrile]	–	–	capable of inducing C3 expression to a comparable level as E2	–	occurred to a similar degree	–	did not fully activate its expression	–
C[C@]12CC[C@@H]3c4ccc(O)cc4CC[C@H]3[C@@H]1CC[C@@H]2O [E2, 17β-estradiol]	–	–	up-regulated in Hs578T-ERβ cells	–	occurred to a similar degree	–	up-regulated	EC50 [10]: ~0.003 nM; induction of luciferase, HEK293 + ERβ [11]: 15 fold
C=Cc1cc(O)cc2nc(-c3ccc(O)c(F)c3)oc12 [ERB-041]	–	–	–	–	–	–	–	efficacy in rheumatoid arthritis trial [12]: did not improve arthritis symptoms; tolerability in rheumatoid arthritis trial [12]: well tolerated
O=C1C[C@@H](c2ccc(O)cc2)Oc2cc(O)ccc21 [Liquiritigenin, liquiritigenin]	–	–	capable of inducing C3 expression to a comparable level as E2	ITGA6 expression was induced	occurred to a similar degree	do not fully repress JAG1 expression	did not fully activate its expression	activation of ERα in transcriptional assays [13]: minimal activation of ERα
CCCc1c(-c2ccc(O)cc2)nn(-c2ccc(O)cc2)c1-c1ccc(O)cc1 [PPT, propyl pyrazole triol]	could not induce luciferase expression to the same extent as E2	selectively activated luciferase expression in Hs578T-ERαLuc	slightly induced C3 expression compared to DMSO	–	had no effect on JAG1 repression	–	up-regulated	EC50 [2]: 26 nM; concentrations at which reporter is activated in Hs578T-ERβLuc [2]: greater than 100 nM; higher binding affinity for ERα compared to ERβ [14]: 400 fold; induction of estrogen responsive reporter, HELN-ERα cells [15]: unable to induce an estrogen responsive reporter; EC50 [3]: 0.016 nM; selectivity for ERα (EC50 comparison) ([3]; Hs578T-ERαLuc vs Hs578T-ERβLuc): ~1000 fold; induction of estrogen responsive reporter, HEC-1 cells + ERβ [16]: unable to induce an estrogen responsive reporter
